# High-throughput results from PubChem BioAssay.
# PPC-1+TRAIL kill – PPC-1 cancer cell killing with TRAIL present. 220,000 tested, 0.41% active. cell killing (% activity), % at 4 µM or 5 µM. PPC-1 cells + TRAIL, ATPLite viability luminescence;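 active = cell killing above 50% in the first pass at 4 µM, then a duplicate retest at 5 µM averaging 50% or more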;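 note: plate controls were cells with TRAIL plus DMSO for no effect and medium-only wells lacking cells for full effect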
# STAT1 blocker – reduces IFN-gamma driven STAT1 reporter signal; NIH 3T3 STAT1-luciferase reporter, luminescence; inhibition, % at 5.5 µM; 200,000 tested, 0.35% active;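 active = inhibition above a set limit, the mean inhibition across all tested compounds plus 3 SD, cut at about 34% in these data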;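 note: 0% = IFN-gamma with DMSO and 100% = IFN-gamma with 300 µM nifuroxazide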
# STAT3 inh – reduces IL-6 driven STAT3 reporter signal; 190,000 tested, 0.89% active; inhibition, % at 5.5 µM; U3A cells, IL-6 STAT3-luciferase reporter, luminescence; host cell line lacks STAT1;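 active = inhibition above the mean inhibition across all screened compounds plus 3 SD, cut at about 44% in these data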;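 note: 0% = DMSO only wells and 100% = 100 µM nifuroxazide control wells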
# TRAIL sens C8 – caspase-8 TRAIL sensitization. 360,000 tested, 1% active. AID 624354. inhibition (viability loss, TRAIL sensitization), % at 10 µM. NB7+C8 cells + TRAIL, ATPlite viability luminescence;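 active = compounds causing at least 50% loss of cell viability in the single-dose screen, relative to plate controls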
# STAT3 act-1 – increases IL-6 driven STAT3 reporter signal. activation (% of control), % at 5.6 µM. U3A cells, IL-6 STAT3-luciferase reporter, luminescence; 100% = signal with IL-6 EC80 alone. 190,000 tested, 0.91% active;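 active = activation above the screen-wide mean of compound activation plus 3 SD, cut at about 130% in these data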;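 note: 0% = background luminescence of wells with medium and substrate only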
#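 Detection: reporter luminescence signal / Assay system: STAT1-lacking human U3A cells, STAT3 luciferase reporter / Incubation: compound pre-incubation 1 h before IL-6, then 6 h stimulation at 37 °C / Control set: IL-6-only high control / Read-out: % activation relative to IL-6 control / Probe or stimulus: Interleukin-6, 33 ng/mL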
# STAT3 act-2 – STAT3 activation, confirmation assay | U3A STAT3-luciferase reporter, IL-6 potentiation, luminescence; U3A cells lack STAT1; 100 means same as IL-6 alone | potentiation (% of control), % at 5.7 µM | shares compounds with STAT3 act-1 | AID 1267 | 1,200 tested, 64% active;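 active = percent activation of the STAT3 luciferase reporter above a set limit taken from the earlier primary screen, cut at about 130% in these data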;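 note: 0% = background signal of medium plus substrate and 100% = median of IL-6 with DMSO wells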
# NFkB act STAT3ct – activates NF-kappaB, counter-screen to STAT3 activators. shares compounds with STAT3 act-1. human cells, NF-kappaB reporter activation. activation (% of control), % at 5.7 µM. 1,200 tested, 11% active; in the data active = activation above about 120%;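 note: reporter induced by TNF-alpha stimulation; 100% = median of stimulated DMSO wells and 0% = no signal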
# STAT1 act – activates STAT1, counter-screen to STAT3 activators | shares compounds with STAT3 act-1 | NIH 3T3 STAT1-luciferase reporter, IFN-gamma, luminescence | activation (% of control), % at 5.7 µM | 1,200 tested, 13% active | AID 1318;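 active = activation above the solvent-only control well mean plus 3 SD, set per screening run, cut at about 120% in these data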;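 note: 100% = IFN-gamma with DMSO median signal so 100% means no change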
# An asterisk follows results filed as active; . = no result given. Sampled rows, rich in hits. Any-hit rate of the full collection: about 1.8%.
SMILES,PPC-1+TRAIL kill,STAT1 blocker,STAT3 inh,TRAIL sens C8,STAT3 act-1,STAT3 act-2,NFkB act STAT3ct,STAT1 act
O=c1cc(O)cc2n1CCC2,.,.,.,-4,.,.,.,.
N#CC(=C1N=c2ccccc2=N1)c1c(O)[nH]c2ccccc12,12,-12,-15,.,119,.,.,.
CC(C)(C)NC(=O)C(=O)NNC(=O)c1ccccc1Br,3,-1,7,-12,99,.,.,.
O=C(COC(=O)c1ccc2c(c1)C(=O)N(Cc1ccncc1)C2=O)Nc1ccccc1[N+](=O)[O-],6,12,-45,-5,138*,147*,107,96
O=Cc1cc2ccccc2nc1SCc1ccc(Cl)c(Cl)c1,8,1,-17,-22,120,.,.,.
Cc1nc(NC(=O)c2cc3c(s2)CCCCC3)sc1C(=O)N(C)C,-4,-35,14,23,90,.,.,.
O=C1Nc2ccc(Br)cc2C12NNc1ccccc1O2 (stereo not given),16,0,-47,20,141*,122,98,96
Cc1cc(Nc2ccccc2)n(C(=O)c2ccc(Cl)cc2)n1,23,-33,-46,-3,140*,127,114,133*
CC(C)Cc1cc(C(=O)Nc2cc(C(F)(F)F)ccc2Cl)no1,18,3,-42,6,143*,125,97,96
Cc1cc(Br)ccc1-n1[nH]c(C)c(C=Nc2cccc3nsnc23)c1=O,11,-10,-45,-17,138*,133*,101,99
c1cncc(-c2noc(-c3cccc4ccccc34)n2)c1,21,-28,-106,7,188*,176*,124*,148*
O=[N+]([O-])c1ccc(S(=O)(=O)N2CCN(Cc3c[nH]c4ccccc34)CC2)cc1,7,14,-62,3,152*,155*,105,100
O=C(Oc1ccccc1O)c1cccc2ccccc12,-16,-11,-42,9,141*,132,102,103
CC(=O)Nc1nc(-c2ccc(Cl)cc2)nc(C)c1C(C)=O,15,12,-42,-8,137*,122,103,96
CC(OC(=O)c1ccc2c(c1)C(=O)N(Cc1ccncc1)C2=O)C(=O)Nc1cccc(Cl)c1Cl (stereo not given),7,4,2,-1,95,.,.,.
CCOc1ccc(NC(=O)C(CC(=O)O)Cc2ccccc2)cc1 (stereo not given),5,-1,3,6,97,.,.,.
C#CCOc1ccc(C2C3=C(COC3=O)Nc3cc4c(cc32)OCO4)cc1OC (stereo not given),-5,-12,-43,-4,143*,116,159*,115
CCc1nc2ccc(C(=O)Nc3cccc(OCC(=O)N(C)C)c3)cn2c1N(C=O)Cc1ccc(OC)cc1,.,.,.,0,.,.,.,.
O=C1/C(=N\S(=O)(=O)c2cccs2)C([n+]2ccccc2)=C([O-])c2ccccc21,22,.,.,43,.,.,.,.
Cc1ccc(S(=O)(=O)/N=C2\C=C(NS(=O)(=O)c3ccccc3)C(=O)c3ccccc32)cc1,.,.,.,-17,.,.,.,.
O=C(Nc1ccc2c(c1)oc1ccc(S(=O)(=O)N3CCCC3)cc12)C1CC1,21,-1,-60,7,154*,94,103,102
COc1ccccc1CNC(=O)CCNC(=O)C1CCN(S(=O)(=O)c2ccccc2)CC1,.,.,.,-4,.,.,.,.
COc1ccccc1C(=O)NCCC(=O)Nc1nc2ccccc2[nH]1,.,.,.,-6,.,.,.,.
Cc1cc(-c2nc3c4c5c(sc4[nH]c(=O)n3n2)CCC5)c(C)o1,9,2,-57,-11,151*,134*,97,94
CSc1nc(/C=C2\C=Nc3ccccc32)c(O)n1C,23,0,-55,7,146*,155*,111,103
SMILES,PPC-1+TRAIL kill,STAT1 blocker,STAT3 inh,TRAIL sens C8,STAT3 act-1,STAT3 act-2,NFkB act STAT3ct,STAT1 act
C(=C\c1ccccc1)/CN1CCN(C(c2cc3ccccc3o2)c2nnnn2C2CCCCC2)CC1 (stereo not given),.,.,.,-17,.,.,.,.
CN1CCN(c2nc3ccccc3nc2C(C#N)S(=O)(=O)c2ccccc2)CC1 (stereo not given),17,.,.,.,.,.,.,.
COc1ccc(NC(=O)C2(C)CCN2Cc2ccccc2Cl)cc1OC (stereo not given),.,.,.,3,.,.,.,.
COc1cc(C(O)c2nc(/C=C/c3ccc(C(F)(F)F)cc3)cs2)ccc1F (stereo not given),.,.,.,5,.,.,.,.
Cc1ccc2cccnc2c1NC(=S)NC(=O)c1ccccc1,10,13,-58,-7,153*,152*,99,92
Cc1ccc(NC(=O)CN(C)CC(=O)Nc2ccccc2C(=O)Nc2ccccc2)cc1,6,11,-49,-23,147*,123,103,104
Cc1cc(NC(=O)Cc2cccs2)no1,5,1,-47,1,143*,131,108,100
Cc1cccc(C2c3[nH]c4ccccc4c3CCN2C(=O)c2cc(CC(C)C)nc(C)n2)n1 (stereo not given),15,7,-42,-4,153*,151*,109,102
Cc1[nH]n(-c2ccccc2)c(=O)c1N=Nc1ccccc1O,46,-5,-77,57*,168*,171*,109,123*
O=C(COC(=O)c1ccc(-n2cnnn2)cc1)Nc1cc(Cl)ccc1F,.,.,.,-14,.,.,.,.
COCCCN1C(=O)C(CC(=O)NC(c2ccccc2)c2ccccc2)CC(C(=O)N2CCCCCC2)=C1C (stereo not given),.,.,.,-15,.,.,.,.
COc1cccc(N2CC(C(=O)Nc3nnc(SCC(=O)Nc4ccc(NC(C)=O)cc4)s3)CC2=O)c1 (stereo not given),.,.,.,-17,.,.,.,.
Cc1cccc2c1NC(=O)/C2=C\C(=O)c1cccs1,-2,3,-47,1,147*,136*,107,92
CN1C2CCC1/C(=C\c1ccc(F)cc1)C(=O)/C2=C/c1ccc(F)cc1,-3,8,0,5,98,.,.,.
COc1cccc(-c2nc(N3CC(C)CC(C)C3)c3ccccc3n2)c1O (stereo not given),-23,4,-37,-1,138*,131,106,98
Cc1cc(C(=O)COC(=O)c2ccc[nH]c2=O)c(C)n1C1CC1,24,-22,6,13,102,.,.,.
CCOC(=O)Cc1ccc(Nc2nc3cc(-c4sccc4C)sc3c(=O)n2C)cc1,.,.,.,11,.,.,.,.
COc1ccc(Cl)cc1NC(=O)CSc1nnc(CNC(=O)c2cccs2)o1,.,.,.,-10,.,.,.,.
O=S(=O)(Nc1ccc2cn[nH]c2c1)c1ccc(Cl)s1,1,0,-49,26,138*,122,97,95
NNc1ncnc2sc3c(c12)CCC3,-1,19,-40,1,139*,137*,102,92
COC(=O)c1c(C)[nH]c(C(=O)OCc2csc(CC(=O)Nc3ccccc3C)n2)c1C,.,.,.,-8,.,.,.,.
O=C(Nc1ccccc1)N1CCn2c1nc1ccccc12,24,3,-69,2,161*,139*,99,95
